# Measurements from PMC3065953 (Inorganic chemistry, 2011).
# Tested on: human lung carcinoma (A549) cells
# Assay: MTT cytotoxicity assay in A549 cells
# Format: cell-based
# Conditions: 72-h exposure, mean ± SD of at least three experiments
# Summary of the method: (§1)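 Cells kept in DMEM/10% FBS/1% penicillin-streptomycin at 37 °C, 5% CO2. Seeded 1500 (A549) or 2500 (MRC-5) cells/well, 24 h, then 72 h in fresh medium with graded Pt concentrations. Pt(IV) complexes diluted from 10–20 mM DMSO stocks, reference Pt(II) drug from 2 mM PBS stock. MTT 0.8 mg/mL, 4 h; formazan dissolved in DMSO/10% pH 10.5 glycine buffer; A570. Viability normalized to Pt-free wells; IC50 extrapolated from curves. ≥3 independent experiments in triplicate.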
row,SMILES,IC50 [µM]
1,[NH2][Pt]([NH2])([Cl])([Cl])([O]C(=O)Nc1cccc2ccccc12)[O]C(=O)Nc1cccc2ccccc12 [Compound 11],4.3 ± 1.5
2,"N.N.[Cl][Pt][Cl] [cisplatin, cis-diamminedichloroplatinum(II), reference compound]",7 ± 2.6
3,COc1ccc(NC(=O)[O][Pt]([NH2])([NH2])([Cl])([Cl])[O]C(=O)Nc2ccc(OC)cc2)cc1 [Compound 9],5.3 ± 2.5
4,[NH2][Pt]([NH2])([Cl])([Cl])([O]C(=O)NC1CCCC1)[O]C(=O)NC1CCCC1 [Compound 5],0.6 ± 0.3
5,CC(C)(C)NC(=O)[O][Pt]([NH2])([NH2])([Cl])([Cl])[O]C(=O)NC(C)(C)C [Compound 4],1 ± 0.3

# Tested on: human normal lung fibroblasts (MRC-5) cells
# Assay: MTT cytotoxicity assay in MRC-5 cells
# Format: cell-based
# Conditions: MRC-5 cells
# Summary of the method: as §1
row,SMILES,cytotoxicity relative to cisplatin
1,[NH2][Pt]([NH2])([Cl])([Cl])([O]C(=O)NC1CCCC1)[O]C(=O)NC1CCCC1 [Compound 5],more toxic
2,CC(C)(C)NC(=O)[O][Pt]([NH2])([NH2])([Cl])([Cl])[O]C(=O)NC(C)(C)C [Compound 4],more toxic

# Same assay, conditions: MRC-5 cells, MTT assay, 72-h exposure, mean ± SD of at least three experiments
row,SMILES,IC50 [µM]
1,[NH2][Pt]([NH2])([Cl])([Cl])([O]C(=O)Nc1cccc2ccccc12)[O]C(=O)Nc1cccc2ccccc12 [Compound 11],4.8 ± 0.3
2,"N.N.[Cl][Pt][Cl] [cisplatin, cis-diamminedichloroplatinum(II), reference compound]",4.3 ± 1.3
3,COc1ccc(NC(=O)[O][Pt]([NH2])([NH2])([Cl])([Cl])[O]C(=O)Nc2ccc(OC)cc2)cc1 [Compound 9],9.3 ± 3.2
4,[NH2][Pt]([NH2])([Cl])([Cl])([O]C(=O)NC1CCCC1)[O]C(=O)NC1CCCC1 [Compound 5],2.3 ± 0.7
5,CC(C)(C)NC(=O)[O][Pt]([NH2])([NH2])([Cl])([Cl])[O]C(=O)NC(C)(C)C [Compound 4],2.8 ± 0.8

# Same assay, conditions: MRC-5 vs. A549 IC50
row,SMILES,factor less cytotoxic in the healthy cells compared to the cancerous cells
1,[NH2][Pt]([NH2])([Cl])([Cl])([O]C(=O)NC1CCCC1)[O]C(=O)NC1CCCC1 [Compound 5],~2
2,CC(C)(C)NC(=O)[O][Pt]([NH2])([NH2])([Cl])([Cl])[O]C(=O)NC(C)(C)C [Compound 4],~2

# Tested on: not listed separately
# Assay: Cyclic voltammetry in DMF
# Format: physicochemical
# Conditions: DMF, 0.1 M (n-Bu4N)PF6, scan rate 100 mV/s
row,SMILES,"Ep, V vs. Ag/AgCl (peak reduction potential) [V]"
1,[NH2][Pt]([NH2])([Cl])([Cl])([O]C(=O)Nc1cccc2ccccc12)[O]C(=O)Nc1cccc2ccccc12 [Compound 11],−0.63
2,"CC(=O)[O][Pt]([NH2])([NH2])([Cl])([Cl])[O]C(C)=O [Compound 1, c,c,t-[Pt(NH3)2Cl2(O2CCH3)2], reference compound]",−0.72
3,"[NH2][Pt]([NH2])([Cl])([Cl])([Cl])[Cl] [Compound 3, cis-[Pt(NH3)2Cl4], reference compound]",−0.45
4,"[NH2][Pt]([NH2])([Cl])([Cl])([O]C(=O)C(F)(F)F)[O]C(=O)C(F)(F)F [Compound 2, c,c,t-[Pt(NH3)2Cl2(O2CCF3)2]]",−0.35
5,COc1ccc(NC(=O)[O][Pt]([NH2])([NH2])([Cl])([Cl])[O]C(=O)Nc2ccc(OC)cc2)cc1 [Compound 9],−0.72
6,[NH2][Pt]([NH2])([Cl])([Cl])([O]C(=O)NC1CCCC1)[O]C(=O)NC1CCCC1 [Compound 5],−0.85
7,CC(C)(C)NC(=O)[O][Pt]([NH2])([NH2])([Cl])([Cl])[O]C(=O)NC(C)(C)C [Compound 4],−0.85

# Same assay, conditions: vs. Ag/AgCl; in DMF
row,SMILES,reduction peak potential [mV]
1,[NH2][Pt]([NH2])([Cl])([Cl])([O]C(=O)Nc1cccc2ccccc12)[O]C(=O)Nc1cccc2ccccc12 [Compound 11],−625
2,"CC(=O)[O][Pt]([NH2])([NH2])([Cl])([Cl])[O]C(C)=O [Compound 1, c,c,t-[Pt(NH3)2Cl2(O2CCH3)2], reference compound]",−722
3,"[NH2][Pt]([NH2])([Cl])([Cl])([Cl])[Cl] [Compound 3, cis-[Pt(NH3)2Cl4], reference compound]",−454
4,"[NH2][Pt]([NH2])([Cl])([Cl])([O]C(=O)C(F)(F)F)[O]C(=O)C(F)(F)F [Compound 2, c,c,t-[Pt(NH3)2Cl2(O2CCF3)2]]",−345

# Tested on: not listed separately
# Assay: Cyclic voltammetry in aqueous solution
# Format: physicochemical
# Conditions: value in parentheses, this work (Figure S3)
row,SMILES,"Ep, V vs. Ag/AgCl (peak reduction potential) [V]"
1,"[NH2][Pt]([NH2])([Cl])([Cl])([O]C(=O)C(F)(F)F)[O]C(=O)C(F)(F)F [Compound 2, c,c,t-[Pt(NH3)2Cl2(O2CCF3)2]]",0.01

# Tested on: not given
# Assay: not given
# Conditions: in water / aqueous media; cited from earlier work
row,SMILES,peak potential [mV]
1,"CC(=O)[O][Pt]([NH2])([NH2])([Cl])([Cl])[O]C(C)=O [Compound 1, c,c,t-[Pt(NH3)2Cl2(O2CCH3)2], reference compound]",−635
2,"[NH2][Pt]([NH2])([Cl])([Cl])([Cl])[Cl] [Compound 3, cis-[Pt(NH3)2Cl4], reference compound]",−260
3,"[NH2][Pt]([NH2])([OH])([OH])([Cl])[Cl] [c,c,t-[Pt(NH3)2Cl2(OH)2]]",−880

# Same assay, conditions: value in parentheses, aqueous solution; cited from earlier work
row,SMILES,"Ep, V vs. Ag/AgCl (peak reduction potential) [V]"
1,"CC(=O)[O][Pt]([NH2])([NH2])([Cl])([Cl])[O]C(C)=O [Compound 1, c,c,t-[Pt(NH3)2Cl2(O2CCH3)2], reference compound]",−0.64
2,"[NH2][Pt]([NH2])([Cl])([Cl])([Cl])[Cl] [Compound 3, cis-[Pt(NH3)2Cl4], reference compound]",−0.26
